CendR NRP1 mod – modulators of CendR peptide binding to human neuropilin-1 | O14786 | FAM-RPARPAR peptide binding to NRP-1, fluorescence polarization | inhibition, % at 25 µM | 0.85% of 360,000 active | AID 602438;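 active = inhibition or corrected inhibition above about 18%, plus a signal ratio from 0.5 to 1.5, limit read from the data, passing the limit was not always enough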
HIF activator – HIF pathway transcriptional activation | U2OS HRE-luciferase reporter, luminescence; normalized: DMSO 0%, desferrioxamine 100% | activation, % at 7.5 µM (by protocol) | 0.32% of 300,000 active | AID 1910;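 active = mean activation of at least 10% of the iron chelator positive control signal, with at least half of replicates also reaching 10%; inconclusive = mean and replicate majority disagree about reaching 10%; inactive = mean and most replicates under 10%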
AI-2 QS modul – modulates the Vibrio harveyi AI-2 quorum sensing system | Vibrio harveyi JMH597 AI-2 luminescence/OD600 ratio, 9 h; active compounds read low; strain lacks LuxN and CqsS sensors; 0 = neutral-control median | 0.4% of 300,000 active | AID 2094 | activity change, % at 7.5 µM; in the data active = activity change below about -75%, passing the limit was not always enough; inconclusive = no clear call, values can overlap the other calls;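 also: luminescence divided by OD600 gain over 9 h not by final OD600 alone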
T cruzi repl – T. cruzi replication inhibition. T. cruzi beta-gal in NIH3T3, luminescence, 90 h. inhibition, % (test concentration not listed). 1.4% of 300,000 active. AID 1885;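 active = mean inhibition across valid replicates above about 55%, limit read from the data; inconclusive = mean below that limit but half or more replicates reach it; inactive = mean below it, under half of replicates reach it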;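 also: signal also drops with host cell toxicity which is not excluded here; higher percent means less beta-gal luminescence so fewer parasites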
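System: NIH/3T3 fibroblasts plus reporter T. cruzi. Medium: DMEM plus 2% FBS. Probe or stimulus: 5000 reporter trypomastigotes per well. Compound: single 50 nL compound addition per well in DMSO. Incubation: co-culture of at least 90 h after 3 h attachment. Detection: GalScreen β-gal luminescence, detergent lysis, 60 min. Evaluation: parasite load inhibition, %.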
V-ATPase pHluor – alters yeast V-ATPase proton transport | S. cerevisiae, pHLuorin cytosolic pH fluorescence | response, % at 10 µM | 0.37% of 350,000 active | AID 504577; in the data active = response mostly above about 7.3%, no sharp cut-off; inactive = mostly below about 5.4%; also: actives read high
CR mimetic SO – yeast age-related superoxide inhibition as caloric restriction mimetic; 0.18% of 330,000 active; S. cerevisiae aged cells, superoxide DHE fluorescence; active compounds read low; AID 2690; superoxide response (% of plate mean), % at 10 µM;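 active = superoxide response under a set limit, about three screen SD below normal, cut at about 65% in these data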;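 also: yeast aged for seven days with compound at 30 °C before DHE staining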
JMH597 growth – retest: inhibitors of Vibrio harveyi JMH597 growth; shares compounds with AI-2 QS modul; OD600 absorbance, 9 h; lacks LuxN and CqsS sensors; growth inhibition, % at 7.5 µM; 1% of 750 active; AID 2726;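 active = every replicate shows growth inhibition above 50%; inconclusive = at least half, but not all, replicates pass that cutoff; inactive = fewer than half of replicates pass it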
BB721 const-QS lum – retest counter-screen: BB721 constitutive quorum sensing luminescence decrease; 95% of 750 active; AID 2727; Vibrio harveyi BB721 luminescence, 9 h; inhibition, % at 7.5 µM; shares compounds with AI-2 QS modul;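 active = inhibition above about 80% in every replicate, not just on average, limit read from the data; inconclusive = at least half of replicates past the limit, but not all; inactive = fewer than half of replicates past the limit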
BB721 growth – retest Vibrio harveyi BB721 growth inhibition | shares compounds with AI-2 QS modul | OD600 absorbance, 9 h | growth inhibition, % at 7.5 µM | 3% of 750 active | AID 2728;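 active = every replicate shows growth inhibition above 50%; inconclusive = at least half but not all replicates above 50% inhibition; inactive = under half of replicates above 50% inhibition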
AI-2 QS JMH597 – Vibrio harveyi AI-2 signaling luminescence modulation – JMH597 strain, confirmation | shares compounds with AI-2 QS modul | Vibrio harveyi JMH597 AI-2 quorum sensing luminescence, 9 h; luxN and CqsS knockout, AI-2 only | inhibition, % at 7.5 µM | 97% of 750 active | AID 2736;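 active = every replicate shows more than 75% inhibition of signal versus neutral control wells; inconclusive = half to three quarters of replicates exceed 75% inhibition; inactive = fewer than half of replicates exceed 75% inhibition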
Of the large screens only hits and unclear results are named; the others gave an inactive call (follow-up assays come after a bar, where shown). Most compounds without a hit are left out; they make up all but 3% or so of the library.

Cc1ccc(O)c(/C=N/NC(=O)Cc2ccc(Cl)cc2)c1	AI-2 QS modul -93 | JMH597 growth inactive | BB721 const-QS lum 99 | BB721 growth inactive | AI-2 QS JMH597 99
O=C(/C=C/c1cccs1)NCc1cccs1	AI-2 QS modul -83.2 | JMH597 growth inactive | BB721 const-QS lum 91.8 | BB721 growth inactive | AI-2 QS JMH597 91.7
NS(=O)(=O)c1cccc(NC(=O)CSc2ncnc3ccccc23)c1	AI-2 QS modul -82 | JMH597 growth inactive | BB721 const-QS lum 85 | BB721 growth inactive | AI-2 QS JMH597 92
O=C(Nc1ccc(N2CCOCC2)cc1)C1CCN(C(=O)OCc2ccccc2)CC1	none
Clc1cccc(CON/C=N/c2ncnc3sccc23)c1	AI-2 QS modul -92 | JMH597 growth inactive | BB721 const-QS lum 96 | BB721 growth inactive | AI-2 QS JMH597 98
Cc1cc(NC(=O)Cn2c(C)nc3ccccc3c2=O)ccc1Br	AI-2 QS modul -86.6 | JMH597 growth inactive | BB721 const-QS lum 98.8 | BB721 growth inactive | AI-2 QS JMH597 99.1
Cc1ccc(Cc2cnc(NC(=O)c3ccco3)s2)cc1	AI-2 QS modul -86.1 | JMH597 growth inactive | BB721 const-QS lum 97.1 | BB721 growth inconclusive | AI-2 QS JMH597 98.3
CC(Oc1ccccc1)C(=O)Nc1ccc(S(=O)(=O)NCC2CCCO2)cc1 (centres undefined)	AI-2 QS modul inconclusive | JMH597 growth inactive | BB721 const-QS lum 97 | BB721 growth inactive | AI-2 QS JMH597 100
CCCC(C(=O)NC(C)(C)C)N(Cc1ccccc1)C(=O)c1snc(C(N)=O)c1N (centres undefined)	none (no result: HIF activator, AI-2 QS modul, T cruzi repl, V-ATPase pHluor, CR mimetic SO)
CCOCCCNC(=O)C1CC(=O)N(C2CCCC2)C1 (centres undefined)	none
O=C(/C=C/c1ccccc1)Nn1cnc2ccccc2c1=O	AI-2 QS modul -88 | JMH597 growth inactive | BB721 const-QS lum 98 | BB721 growth inactive | AI-2 QS JMH597 99
OCCN(CC#CC(O)(c1ccccc1)C1CCCCC1)CCO (centres undefined)	none
COC(=O)C(=Cc1ccc(OCc2ccc([N+](=O)[O-])cc2)c(OC)c1)C(=O)OC	none
O=C(NCc1ccc2c(c1)OCO2)Nc1cccc(Cl)c1	AI-2 QS modul -91.5 | JMH597 growth inactive | BB721 const-QS lum 98.9 | BB721 growth inactive | AI-2 QS JMH597 98.6
CCCN(C(=O)CSc1nnc2ccccn12)C1CCS(=O)(=O)C1 (centres undefined)	none (no result: HIF activator, AI-2 QS modul, T cruzi repl)
Cc1ccccc1C(=O)OCc1nnc(-c2ccc(Cl)cc2)o1	AI-2 QS modul inconclusive | JMH597 growth inactive | BB721 const-QS lum 91 | BB721 growth inactive | AI-2 QS JMH597 93
COC(=O)c1cc(C(=O)Nn2cnnc2)cc([N+](=O)[O-])c1	none
O=C(Nc1ccccc1Cl)c1cc(C2CCCCN2C(=O)CCc2ccccc2)on1 (centres undefined)	none (no result: HIF activator, AI-2 QS modul, T cruzi repl, V-ATPase pHluor, CR mimetic SO)
COc1cc(NC(=O)Cn2nnc(-c3ccccc3N)n2)cc(OC)c1	AI-2 QS modul -89.4 | JMH597 growth inactive | BB721 const-QS lum 97.6 | BB721 growth inactive | AI-2 QS JMH597 98.2
Cc1ccc(NC(=O)CCOc2ccccc2C)cc1C	AI-2 QS modul -78 | JMH597 growth inactive | BB721 const-QS lum 92 | BB721 growth inactive | AI-2 QS JMH597 93
Cc1ccc2nc(C)c3c(c2c1)COC3	none
FC(F)(F)c1cc(-c2ccccc2)nc(-n2cc(Cl)cn2)n1	none
O=C(NC(C(=O)c1ccccc1)c1ccccc1)c1ccccc1 (centres undefined)	none (no result: HIF activator, AI-2 QS modul, T cruzi repl, CR mimetic SO)
COc1ccc(-n2cc(CN3CCC(OC)CC3)c(-c3cccc(F)c3)n2)cc1	none
FC(F)(F)c1cnc(N2CCCN(C(=S)Nc3ccccc3)CC2)c(Cl)c1	none
CCCCCCOc1ccc(N2C(=O)CC(SCCN)C2=O)cc1 (centres undefined)	AI-2 QS modul -85 | JMH597 growth inactive | BB721 const-QS lum 88 | BB721 growth inactive | AI-2 QS JMH597 96
O=S(=O)(c1cc(O)ccc1O)c1cccc2c(S(=O)(=O)c3cc(O)ccc3O)cccc12	none
